Source: ChEMBL document CHEMBL5705905, “Pharmacological targeting of kinases MST1 and MST2 augments tissue repair and regeneration” (Sci Transl Med, 2016)
pIC50, pKd: −log10 of the molar value. Activity calls are given as the source filed them. The calls are words filed in the database; no cut-off is given here.

Key:
[1] = target: Activin receptor type-2B (Homo sapiens) (UniProt Q13705); assay: Inhibition of ACVR2B (unknown origin) assessed as remaining activity at 1 uM by Kinome scan method relative to control
Procedure, shortened: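 Active-site-dependent competition-binding (KINOMEscan) panel of 468 kinases, test compound at 1 μM (from a 10 mM DMSO stock). Read-out is ctrl% = (test signal − positive control signal)/(negative control signal − positive control signal) × 100. DMSO is the negative control (100%) and a control compound is the positive control (0%). Lower ctrl% means tighter binding.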

[2] = target: Cyclin-dependent kinase 4 (Homo sapiens) (UniProt P11802); assay: Inhibition of CDK4 (unknown origin) assessed as remaining activity at 1 uM by Kinome scan method relative to control
Procedure, shortened: (§1)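 Active-site-dependent competition-binding profiling (KINOMEscan) at 1 μM against a 468-kinase panel; compound supplied from a 10 mM DMSO stock. Read-out is ctrl% = (test signal − positive control signal)/(negative control signal − positive control signal) × 100. DMSO is the negative control (100%) and a control compound the positive control (0%). Lower ctrl% means tighter binding.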

[3] = target: Serine/threonine-protein kinase Chk2 (Homo sapiens) (UniProt O96017); assay: Inhibition of CHEK2 (unknown origin) assessed as remaining activity at 1 uM by Kinome scan method relative to control; procedure, shortened: as §1
[4] = target: Casein kinase I isoform alpha-like (Homo sapiens) (UniProt Q8N752); assay: Inhibition of CSNK1A1L (unknown origin) assessed as remaining activity at 1 uM by Kinome scan method relative to control; procedure, shortened: as §1
[5] = target: Fibroblast growth factor receptor 4 (Homo sapiens) (UniProt P22455); assay: Inhibition of FGFR4 (unknown origin) assessed as remaining activity at 1 uM by Kinome scan method relative to control
[6] = target: Mitogen-activated protein kinase kinase kinase 15 (Homo sapiens) (UniProt Q6ZN16); assay: Inhibition of MAP3K15 (unknown origin) assessed as remaining activity at 1 uM by Kinome scan method relative to control
[7] = target: Maternal embryonic leucine zipper kinase (Homo sapiens) (UniProt Q14680); assay: Inhibition of MELK (unknown origin) assessed as remaining activity at 1 uM by Kinome scan method relative to control
[8] = target: Myosin light chain kinase (Homo sapiens) (UniProt Q32MK0); assay: Inhibition of MLCK (unknown origin) assessed as remaining activity at 1 uM by Kinome scan method relative to control
[9] = target: Serine/threonine-protein kinase MRCK beta (Homo sapiens) (UniProt Q9Y5S2); assay: Inhibition of MRCKB (unknown origin) assessed as remaining activity at 1 uM by Kinome scan method relative to control
[10] = target: Serine/threonine-protein kinase 26 (Homo sapiens, UniProt Q9P289); assay: Inhibition of MST4 (unknown origin) assessed as remaining activity at 1 uM by Kinome scan method relative to control
[11] = target: Myosin light chain kinase, smooth muscle (Homo sapiens) (UniProt Q15746); assay: Inhibition of MYLK (unknown origin) assessed as remaining activity at 1 uM by Kinome scan method relative to control
[12] = target: Mitogen-activated protein kinase 14 (Homo sapiens) (UniProt Q16539); assay: Inhibition of P38alpha (unknown origin) assessed as remaining activity at 1 uM by Kinome scan method relative to control
[13] = target: Calcium-dependent protein kinase 1 (Plasmodium falciparum) (UniProt P62344); assay: Inhibition of Plasmodium falciparum CDPK1 assessed as remaining activity at 1 uM by Kinome scan method relative to control
[14] = tested on: Phosphatidylinositol 4,5-bisphosphate 3-kinase catalytic subunit alpha isoform (Homo sapiens), P42336 [H1047Y]; assay: Inhibition of PIK3CA H1047Y mutant (unknown origin) assessed as remaining activity at 1 uM by Kinome scan method relative to control
[15] = target: Phosphatidylinositol 4-kinase beta (Homo sapiens) (UniProt Q9UBF8); assay: Inhibition of PIK4CB (unknown origin) assessed as remaining activity at 1 uM by Kinome scan method relative to control
[16] = target: Rho-associated protein kinase 2 (Homo sapiens) (UniProt O75116); assay: Inhibition of ROCK2 (unknown origin) assessed as remaining activity at 1 uM by Kinome scan method relative to control
[17] = target: Serine/threonine-protein kinase TAO3 (Homo sapiens) (UniProt Q9H2K8); assay: Inhibition of TAOK3 (unknown origin) assessed as remaining activity at 1 uM by Kinome scan method relative to control
[18] = target: Dual specificity testis-specific protein kinase 1 (Homo sapiens) (UniProt Q15569); assay: Inhibition of TESK1 (unknown origin) assessed as remaining activity at 1 uM by Kinome scan method relative to control
[19] = target: Activated CDC42 kinase 1 (Homo sapiens) (UniProt Q07912); assay: Inhibition of TNK2 (unknown origin) assessed as remaining activity at 1 uM by Kinome scan method relative to control
[20] = target: Non-receptor tyrosine-protein kinase TYK2 (Homo sapiens, UniProt P29597); assay: Inhibition of TYK2 JH1 domain (unknown origin) assessed as remaining activity at 1 uM by Kinome scan method relative to control
[21] = target: Serine/threonine-protein kinase ULK3 (Homo sapiens) (UniProt Q6PHR2); assay: Inhibition of ULK3 (unknown origin) assessed as remaining activity at 1 uM by Kinome scan method relative to control
[22] = target: Serine/threonine-protein kinase 25 (Homo sapiens) (UniProt O00506); assay: Inhibition of YSK1 (unknown origin) assessed as remaining activity at 1 uM by Kinome scan method relative to control
[23] = target: Receptor-interacting serine/threonine-protein kinase 4 (Homo sapiens, UniProt P57078); assay: Binding affinity to RIPK4 (unknown origin) assessed as dissociation constant
[24] = target: Serine/threonine-protein kinase TAO1 (Homo sapiens, UniProt Q7L7X3); assay: Inhibition of TAOK1 (unknown origin) in presence of ATP by enzymatic assay
HepG2 [25] = assay: Induction of apoptosis in human HepG2 cells overexpressing MST2 assessed as necrosis cells at 3 uM by annexinV staining (Rvb =0.24 %); assay type: functional
HepG2 [26] = assay: Inhibition of Flag-tagged MST1 D109A mutant (unknown origin) in human HepG2 cells assessed as MOB1 phosphorylation level at 3 uM by immunoblot analysis; assay type: cell-based
[27] = Half life in male Sprague-Dawley rat at 5 mg/kg, iv measured for 24 hrs by LC-MS/MS analysis; assay type: ADME, organism-based; settings: in vivo
Procedure, shortened: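 Sprague-Dawley rats, single intravenous or oral dose. Parameters (half-life, AUC, bioavailability) reported in a supplementary table.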

Mus musculus [28] = assay: In vivo inhibition of MST1/2 in wild-type Mst1fl/fl Mst2fl/fl mouse assessed as decrease in MOB1 phosphorylation level at 1 mg/kg, ip administrated daily for 7 days by immunoblot analysis; assay type: functional, organism-based; settings: Liver, time 7.0 day
Mus musculus [29] = assay: Protection against APAP induced liver injury in mouse assessed as decrease in mortality rate at 1 mg/kg, ip administered at 2.5 hrs in the presence of NAC; assay type: functional, organism-based
[30] = target: Serine/threonine-protein kinase 3 (Homo sapiens, UniProt Q13188, D109A)

Chain of Phosphatidylinositol 4,5-bisphosphate 3-kinase catalytic subunit alpha isoform (Homo sapiens), P42336 [H1047Y] (P42336 whole entry H1047Y, canonical isoform): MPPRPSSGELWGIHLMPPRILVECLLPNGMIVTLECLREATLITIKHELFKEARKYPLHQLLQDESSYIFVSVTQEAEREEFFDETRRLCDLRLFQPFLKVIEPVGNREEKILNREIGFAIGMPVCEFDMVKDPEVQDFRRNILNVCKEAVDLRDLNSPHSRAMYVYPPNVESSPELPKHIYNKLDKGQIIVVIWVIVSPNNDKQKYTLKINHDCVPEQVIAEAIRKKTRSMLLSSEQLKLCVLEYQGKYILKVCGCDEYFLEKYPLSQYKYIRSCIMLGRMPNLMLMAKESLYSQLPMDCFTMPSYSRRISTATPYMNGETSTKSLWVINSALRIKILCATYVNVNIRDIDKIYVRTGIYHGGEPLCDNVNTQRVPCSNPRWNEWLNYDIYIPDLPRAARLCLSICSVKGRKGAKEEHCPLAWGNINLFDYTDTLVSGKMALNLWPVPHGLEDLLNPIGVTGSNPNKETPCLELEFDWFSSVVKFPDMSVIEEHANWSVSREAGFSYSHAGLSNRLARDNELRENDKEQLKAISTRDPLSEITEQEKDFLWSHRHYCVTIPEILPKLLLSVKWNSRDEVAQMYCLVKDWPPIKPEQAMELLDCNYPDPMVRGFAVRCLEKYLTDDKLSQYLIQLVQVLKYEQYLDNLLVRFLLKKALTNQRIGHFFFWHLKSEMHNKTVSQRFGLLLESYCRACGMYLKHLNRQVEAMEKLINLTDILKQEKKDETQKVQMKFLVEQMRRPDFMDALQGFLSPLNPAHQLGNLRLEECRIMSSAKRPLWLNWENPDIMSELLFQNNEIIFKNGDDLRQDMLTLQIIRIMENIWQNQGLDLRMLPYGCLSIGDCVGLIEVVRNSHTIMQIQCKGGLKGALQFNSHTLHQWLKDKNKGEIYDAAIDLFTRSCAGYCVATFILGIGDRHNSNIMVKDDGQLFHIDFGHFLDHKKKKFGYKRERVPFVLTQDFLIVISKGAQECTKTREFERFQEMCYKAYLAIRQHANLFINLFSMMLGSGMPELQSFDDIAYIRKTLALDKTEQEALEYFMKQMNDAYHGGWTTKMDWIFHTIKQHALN
Chain of Rho-associated protein kinase 2 (Homo sapiens) (O75116 whole entry, looked up): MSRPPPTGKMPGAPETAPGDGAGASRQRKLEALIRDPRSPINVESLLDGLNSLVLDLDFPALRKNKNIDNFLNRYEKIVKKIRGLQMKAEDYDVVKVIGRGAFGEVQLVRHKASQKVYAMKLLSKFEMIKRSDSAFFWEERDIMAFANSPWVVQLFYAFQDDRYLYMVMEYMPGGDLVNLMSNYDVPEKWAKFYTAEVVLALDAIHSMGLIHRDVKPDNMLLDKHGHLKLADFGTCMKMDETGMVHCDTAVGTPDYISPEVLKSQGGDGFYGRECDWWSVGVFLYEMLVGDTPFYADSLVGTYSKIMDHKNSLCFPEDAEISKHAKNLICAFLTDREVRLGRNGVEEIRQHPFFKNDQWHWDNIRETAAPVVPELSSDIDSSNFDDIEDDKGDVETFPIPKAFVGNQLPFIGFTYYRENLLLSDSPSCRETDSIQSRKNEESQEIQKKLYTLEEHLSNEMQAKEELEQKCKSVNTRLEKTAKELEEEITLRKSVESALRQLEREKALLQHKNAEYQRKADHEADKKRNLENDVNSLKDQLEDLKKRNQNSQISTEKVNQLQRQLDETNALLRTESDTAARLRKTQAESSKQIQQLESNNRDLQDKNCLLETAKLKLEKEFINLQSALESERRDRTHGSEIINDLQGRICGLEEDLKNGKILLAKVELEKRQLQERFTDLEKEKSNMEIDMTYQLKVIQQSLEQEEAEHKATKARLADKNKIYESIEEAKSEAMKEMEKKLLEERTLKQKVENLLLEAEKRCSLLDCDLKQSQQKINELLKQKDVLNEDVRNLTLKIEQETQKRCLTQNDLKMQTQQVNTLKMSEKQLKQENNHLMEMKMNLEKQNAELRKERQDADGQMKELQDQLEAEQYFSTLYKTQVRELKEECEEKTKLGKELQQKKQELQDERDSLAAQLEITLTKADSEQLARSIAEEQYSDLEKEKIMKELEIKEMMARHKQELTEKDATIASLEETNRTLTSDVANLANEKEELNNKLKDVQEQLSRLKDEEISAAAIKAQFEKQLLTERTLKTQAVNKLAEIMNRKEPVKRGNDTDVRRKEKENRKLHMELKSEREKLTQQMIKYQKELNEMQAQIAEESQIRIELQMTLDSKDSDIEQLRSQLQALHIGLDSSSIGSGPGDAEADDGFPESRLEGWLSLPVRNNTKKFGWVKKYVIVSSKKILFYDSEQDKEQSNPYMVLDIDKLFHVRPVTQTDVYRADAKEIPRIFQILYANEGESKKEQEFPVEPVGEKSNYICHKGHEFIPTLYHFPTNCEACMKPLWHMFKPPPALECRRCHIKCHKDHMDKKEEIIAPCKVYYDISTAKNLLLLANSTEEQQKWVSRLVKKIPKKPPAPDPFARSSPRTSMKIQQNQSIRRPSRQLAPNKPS
Chain of Serine/threonine-protein kinase MRCK beta (Homo sapiens) (Q9Y5S2 whole entry): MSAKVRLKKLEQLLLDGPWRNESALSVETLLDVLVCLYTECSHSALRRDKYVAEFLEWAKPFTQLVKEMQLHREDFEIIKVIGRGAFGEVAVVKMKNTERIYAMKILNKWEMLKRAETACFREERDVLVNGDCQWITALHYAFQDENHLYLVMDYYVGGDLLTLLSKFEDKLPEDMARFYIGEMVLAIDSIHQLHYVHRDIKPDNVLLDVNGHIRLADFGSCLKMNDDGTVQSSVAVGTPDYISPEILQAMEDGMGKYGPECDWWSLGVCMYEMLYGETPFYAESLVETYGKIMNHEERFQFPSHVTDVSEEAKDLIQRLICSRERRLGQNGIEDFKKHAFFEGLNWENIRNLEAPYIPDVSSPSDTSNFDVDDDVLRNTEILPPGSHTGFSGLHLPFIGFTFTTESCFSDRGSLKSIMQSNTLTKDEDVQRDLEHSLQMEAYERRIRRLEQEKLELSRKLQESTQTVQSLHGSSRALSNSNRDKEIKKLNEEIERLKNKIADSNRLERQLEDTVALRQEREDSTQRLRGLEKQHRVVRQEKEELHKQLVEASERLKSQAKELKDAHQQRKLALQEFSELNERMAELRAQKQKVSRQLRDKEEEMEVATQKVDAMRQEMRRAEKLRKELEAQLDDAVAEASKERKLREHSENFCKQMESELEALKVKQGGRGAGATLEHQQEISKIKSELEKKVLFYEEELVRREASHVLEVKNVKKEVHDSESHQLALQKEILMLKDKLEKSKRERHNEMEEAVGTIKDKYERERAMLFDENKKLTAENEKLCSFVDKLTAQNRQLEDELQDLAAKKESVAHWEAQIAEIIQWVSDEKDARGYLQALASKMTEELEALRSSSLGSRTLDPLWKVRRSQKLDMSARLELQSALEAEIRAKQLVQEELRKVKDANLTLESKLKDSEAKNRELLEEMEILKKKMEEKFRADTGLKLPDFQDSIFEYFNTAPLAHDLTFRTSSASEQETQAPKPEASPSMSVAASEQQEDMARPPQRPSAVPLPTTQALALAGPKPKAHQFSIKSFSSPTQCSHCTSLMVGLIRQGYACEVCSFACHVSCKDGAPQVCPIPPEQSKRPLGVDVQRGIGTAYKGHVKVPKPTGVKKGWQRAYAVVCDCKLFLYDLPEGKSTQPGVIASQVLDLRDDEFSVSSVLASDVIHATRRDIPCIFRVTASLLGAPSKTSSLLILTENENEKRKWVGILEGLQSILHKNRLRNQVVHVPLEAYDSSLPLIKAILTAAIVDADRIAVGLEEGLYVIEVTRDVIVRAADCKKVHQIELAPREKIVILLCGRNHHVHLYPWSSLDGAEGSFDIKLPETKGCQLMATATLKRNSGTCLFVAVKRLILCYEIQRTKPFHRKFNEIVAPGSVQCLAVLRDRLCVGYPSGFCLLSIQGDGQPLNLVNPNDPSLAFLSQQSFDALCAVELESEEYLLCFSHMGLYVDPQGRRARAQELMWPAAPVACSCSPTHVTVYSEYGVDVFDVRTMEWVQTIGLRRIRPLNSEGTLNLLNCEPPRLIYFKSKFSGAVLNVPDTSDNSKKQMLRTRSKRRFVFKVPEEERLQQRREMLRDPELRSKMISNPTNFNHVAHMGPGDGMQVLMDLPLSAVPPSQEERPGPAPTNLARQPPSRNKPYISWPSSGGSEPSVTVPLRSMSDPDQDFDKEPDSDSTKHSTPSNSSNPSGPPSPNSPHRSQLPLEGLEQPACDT
Chain of Activin receptor type-2B (Homo sapiens) (Q13705 whole entry): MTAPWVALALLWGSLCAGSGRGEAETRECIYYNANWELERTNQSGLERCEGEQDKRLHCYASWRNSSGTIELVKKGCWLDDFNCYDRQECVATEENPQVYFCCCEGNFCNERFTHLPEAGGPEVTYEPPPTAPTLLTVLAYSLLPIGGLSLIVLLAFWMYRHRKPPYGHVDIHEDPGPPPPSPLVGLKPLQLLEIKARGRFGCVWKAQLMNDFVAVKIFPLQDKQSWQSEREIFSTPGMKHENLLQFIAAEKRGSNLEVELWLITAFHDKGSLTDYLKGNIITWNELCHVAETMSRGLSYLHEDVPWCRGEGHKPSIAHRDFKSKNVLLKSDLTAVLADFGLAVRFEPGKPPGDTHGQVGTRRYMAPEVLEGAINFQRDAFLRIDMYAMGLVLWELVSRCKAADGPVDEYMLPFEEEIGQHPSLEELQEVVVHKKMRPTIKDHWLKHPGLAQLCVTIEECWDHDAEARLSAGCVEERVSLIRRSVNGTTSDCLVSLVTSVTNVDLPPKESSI
Chain of Cyclin-dependent kinase 4 (Homo sapiens) (P11802 whole entry): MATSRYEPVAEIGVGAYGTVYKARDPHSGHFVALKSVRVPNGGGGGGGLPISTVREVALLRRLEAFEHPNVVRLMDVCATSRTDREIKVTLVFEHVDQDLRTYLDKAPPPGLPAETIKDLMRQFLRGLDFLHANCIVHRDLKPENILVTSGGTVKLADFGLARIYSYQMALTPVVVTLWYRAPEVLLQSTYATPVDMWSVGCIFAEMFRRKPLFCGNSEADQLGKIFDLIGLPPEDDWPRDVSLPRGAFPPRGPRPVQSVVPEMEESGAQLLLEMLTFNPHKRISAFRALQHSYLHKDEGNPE

Work on `CN1C(=O)c2sccc2N(C)c2nc(Nc3ccc(S(N)(=O)=O)cc3)ncc21` yielded an Activity [1] of 100%, an Activity [2] of 86% and an Activity [3] of 100%. The Activity [4] was 93%, the Activity [5] was 100% and the Activity [6] was 67%. It also gave an Activity [7] of 100%, an Activity [8] of 87% and an Activity [9] of 100%. The Activity [10] was 0.6%, the Activity [11] was 100% and the Activity [12] was 88%. It also gave an Activity [13] of 100%, an Activity [14] of 57% and an Activity [15] of 65%. The Activity [16] was 96%, the Activity [17] was 4.5% and the Activity [18] was 80%. It also gave an Activity [19] of 95%, an Activity [20] of 2.7% and an Activity [21] of 84%. It also gave an Activity [22] of 94%, a pKd [23] of 6.85 and a pIC50 [24] of 6.78. For the same compound, the Activity (HepG2 [25]) was 0.27%, the inhibition (HepG2 [26]) was “Active” and the half-life [27] was 1.24 h. The inhibition (Mus musculus [28]) was “Active”, the Activity (Mus musculus [29]) was “Active” and the pIC50 [30] was 5.98.
